Measurements taken from ChEMBL document CHEMBL1147411, “7-Hydroxynaphthalen-1-yl-urea and -amide antagonists of human vanilloid receptor 1” (Bioorg Med Chem Lett, 2004).

What was measured:
[1] = target: T1, Transient receptor potential cation channel subfamily V member 1 (Homo sapiens, UniProt Q8NER1); test: Increased [Ca2+] influx in HEK293 cell […] human vanilloid receptor subtype 1; type: functional, cell-based
How it was run: (§1)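 hVR1/HEK cells on poly-D-lysine-coated plates were loaded with Fluo-3/AM for 1 h after 2 days. Cells received single compound concentrations, and intracellular Ca2+ was read by FLIPR for 3 min. Capsaicin was then added at […] final to fully activate VR1.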

[2] = target: T1, Transient receptor potential cation channel subfamily V member 1; test: Binding affinity towards cloned human vanilloid receptor subtype 1 in HEK293 cell membranes using [3H]RTX as radioligand
How it was run: (§2)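 Human VR1 stably expressed in HEK293 cells. Membranes were made by homogenizing, spinning at 3000 rpm for 10 min, and spinning the supernatant at 18,000 rpm for 20 min. Binding was 60 min at 37 °C with 0.3–0.6 nM [3H]-RTX in HEPES buffer pH 7.4. Samples were ice-cooled, given α-acid glycoprotein, centrifuged, and the pellet counted. Nonspecific binding used 200 nM unlabeled RTX. Percent inhibition calculated; Ki by Cheng–Prusoff.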

[3] = target: T1, Transient receptor potential cation channel subfamily V member 1; test: Functional antagonistic activity against human vanilloid receptor subtype 1 in HEK293 cell […] as inhibition of agonist-induced increases in intracellular [Ca2+] levels; type: cell-based
How it was run: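 Fluo-3/AM-loaded hVR1/HEK cells were read by FLIPR. Cells were incubated with compound, then challenged with capsaicin at a concentration giving ~80% maximal response. IC50 came from the inhibition of the capsaicin-induced Ca2+ rise.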

[4] = target: T1, Transient receptor potential cation channel subfamily V member 1; test: Displacement of [3H]-RTX binding to human vanilloid receptor subtype 1 expressed in HEK293 cell membranes (inactive); how it was run: as §2
[5] = target: T1, Transient receptor potential cation channel subfamily V member 1; test: Increased [Ca2+] influx in HEK293 cell […] human vanilloid receptor subtype 1 (inactive); type: functional, cell-based; how it was run: as §1
[6] = target: T1, Transient receptor potential cation channel subfamily V member 1; test: Displacement of [3H]RTX binding to human vanilloid receptor subtype 1 expressed in HEK293 cell membranes at 10 uM; how it was run: as §2

T1 sequence (Q8NER1 whole entry): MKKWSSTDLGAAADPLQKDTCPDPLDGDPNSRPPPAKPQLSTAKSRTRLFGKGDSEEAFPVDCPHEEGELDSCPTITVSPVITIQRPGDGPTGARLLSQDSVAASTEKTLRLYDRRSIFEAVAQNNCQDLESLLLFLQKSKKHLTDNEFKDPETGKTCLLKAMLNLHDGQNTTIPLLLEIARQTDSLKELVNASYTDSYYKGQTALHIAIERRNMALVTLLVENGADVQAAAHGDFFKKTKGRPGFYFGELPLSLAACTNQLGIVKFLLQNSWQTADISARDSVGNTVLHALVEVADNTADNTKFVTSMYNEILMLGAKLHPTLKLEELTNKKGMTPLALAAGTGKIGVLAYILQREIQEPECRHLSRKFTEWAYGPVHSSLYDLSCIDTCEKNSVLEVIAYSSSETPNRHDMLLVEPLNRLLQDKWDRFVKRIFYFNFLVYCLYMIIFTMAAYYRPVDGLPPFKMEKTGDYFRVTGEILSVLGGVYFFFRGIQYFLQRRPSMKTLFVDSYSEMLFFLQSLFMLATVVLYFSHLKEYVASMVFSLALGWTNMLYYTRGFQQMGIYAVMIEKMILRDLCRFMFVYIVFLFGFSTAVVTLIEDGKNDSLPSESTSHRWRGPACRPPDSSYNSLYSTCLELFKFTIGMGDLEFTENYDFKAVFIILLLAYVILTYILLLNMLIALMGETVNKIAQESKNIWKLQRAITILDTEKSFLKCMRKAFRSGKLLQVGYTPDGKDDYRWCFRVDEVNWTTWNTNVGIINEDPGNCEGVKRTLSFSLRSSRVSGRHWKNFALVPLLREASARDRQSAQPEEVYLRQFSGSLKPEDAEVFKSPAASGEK

Ki [2] [nM] | IC50 [3] [nM] | SMILES | further results
 |  | O=C(NCCSCc1cccc(C(F)(F)F)c1)N1CCSCC1 | EC50 [1]: 390 nM
120 | 100 | Oc1cc2c(cc1O)CN(C(=S)NCCc1ccc(Cl)cc1)CCC2 [CAPSAZEPINE] | 
 | 6300 | O=C(Nc1cccc2ccc(O)cc12)Oc1ccccc1 | Ki [4]: > 10000 nM
1 | 27 | O=C(NCc1ccc(OC(F)(F)F)cc1)Nc1cccc2ccc(O)cc12 | 
 |  | CN(Cc1ccccc1)C(=O)Nc1cccc2ccc(O)cc12 | Ki [4]: > 10000 nM; IC50 [5]: > 10000 nM
 | 770 | O=C(Cc1ccc(Cl)c(Cl)c1)Nc1cccc2ccc(O)cc12 | 
 | 320 | O=C(Nc1cccc2ccc(O)cc12)c1ccc(Cl)cc1 | inhibition [6]: 28%
 |  | O=C(Nc1cccc2ccc(O)cc12)N(Cc1ccccc1)Cc1ccccc1 | IC50 [5]: > 10000 nM
4.6 | 17 | O=C(CCc1ccc(Cl)c(Cl)c1)Nc1cccc2ccc(O)cc12 | 
2.1 | 26 | O=C(NCc1cccc(C(F)(F)F)c1)Nc1cccc2ccc(O)cc12 | 
4 |  | CC(NC(=O)Nc1cccc2ccc(O)cc12)c1ccc(C(F)(F)F)cc1 (stereo not drawn) | 
1 | 90 | O=C(NCCc1ccc(Cl)c(Cl)c1)Nc1cccc2ccc(O)cc12 | 
2 | 15 | O=C(NCc1ccc(Cl)c(Cl)c1)Nc1cccc2ccc(O)cc12 | 
7 |  | O=C(NCc1ccc(F)c(F)c1)Nc1cccc2ccc(O)cc12 | 
1 | 4 | O=C(NCc1ccc(C(F)(F)F)cc1)Nc1cccc2ccc(O)cc12 | 
 | 45 | O=C(NCc1ccccc1)Nc1cccc2ccc(O)cc12 | 
9.8 | 21 | O=C(CCc1ccc(Cl)cc1)Nc1cccc2ccc(O)cc12 | 
